Assay results: ChEMBL document CHEMBL2331439 (J Med Chem, 2013)
Calls of active or inactive are those of the source. The calls are words filed in the database; no cut-off is given here.

Experiments:
[1] = biological target: Interleukin-1 receptor-associated kinase 4 (Homo sapiens) (UniProt Q9NWZ3); assay: Inhibition of recombinant IRAK4 (unknown origin) at 5 uM by FRET-based Z'-LYTE assay
Summary of the method: (§1)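 Single-point panel screen at 5 μM in duplicate. ATP is at the apparent Km of each kinase, and the Z'-LYTE FRET peptide substrate is used. Each point has two control wells: a protease control for interference with development and a fluorescence control for interference with the FRET read-out. Values above 100% are treated as maximal inhibition and values below 0% as none.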

[2] = biological target: cAMP-dependent protein kinase catalytic subunit alpha (Homo sapiens) (UniProt P17612); assay: Inhibition of recombinant PRKACA (unknown origin) at 5 uM by FRET-based Z'-LYTE assay; summary of the method: as §1
[3] = biological target: T1, Mitogen-activated protein kinase 1 (Homo sapiens, UniProt P28482); assay: Competitive inhibition of recombinant ERK2 (unknown origin) by FRET-based Z'-LYTE assay
T1 sequence (P28482 whole entry): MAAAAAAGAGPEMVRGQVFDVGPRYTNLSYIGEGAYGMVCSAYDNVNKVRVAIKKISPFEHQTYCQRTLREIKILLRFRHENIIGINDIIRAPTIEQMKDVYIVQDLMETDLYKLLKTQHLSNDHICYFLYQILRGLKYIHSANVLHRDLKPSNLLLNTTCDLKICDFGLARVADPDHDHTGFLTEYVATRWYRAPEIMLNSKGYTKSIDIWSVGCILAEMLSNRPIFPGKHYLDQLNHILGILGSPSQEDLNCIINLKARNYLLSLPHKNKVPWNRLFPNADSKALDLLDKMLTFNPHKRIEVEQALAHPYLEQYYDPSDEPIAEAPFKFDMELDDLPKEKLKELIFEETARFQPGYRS

[4] = biological target: Tyrosine-protein kinase BTK (Homo sapiens) (UniProt Q06187); assay: Inhibition of recombinant BTK (unknown origin) at 5 uM by FRET-based Z'-LYTE assay; summary of the method: as §1
[5] = biological target: RAC-beta serine/threonine-protein kinase (Homo sapiens, UniProt P31751); assay: Inhibition of recombinant AKT2 (unknown origin) by FRET-based Z'-LYTE assay
Chain of RAC-beta serine/threonine-protein kinase (P31751 whole entry): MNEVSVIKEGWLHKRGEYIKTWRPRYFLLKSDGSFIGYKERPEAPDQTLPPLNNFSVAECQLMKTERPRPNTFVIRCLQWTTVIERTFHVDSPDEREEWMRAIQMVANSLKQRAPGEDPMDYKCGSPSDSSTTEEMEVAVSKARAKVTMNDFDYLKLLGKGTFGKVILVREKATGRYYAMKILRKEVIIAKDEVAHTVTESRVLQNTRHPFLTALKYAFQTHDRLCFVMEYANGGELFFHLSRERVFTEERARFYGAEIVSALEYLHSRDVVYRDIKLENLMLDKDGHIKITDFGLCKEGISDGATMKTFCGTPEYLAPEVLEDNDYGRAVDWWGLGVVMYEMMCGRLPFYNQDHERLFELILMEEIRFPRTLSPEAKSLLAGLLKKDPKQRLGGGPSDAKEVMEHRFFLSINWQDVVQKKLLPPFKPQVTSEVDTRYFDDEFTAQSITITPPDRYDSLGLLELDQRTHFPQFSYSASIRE

[6] = biological target: High affinity nerve growth factor receptor (Homo sapiens) (UniProt P04629); assay: Inhibition of recombinant NTRK1 (unknown origin) at 5 uM by FRET-based Z'-LYTE assay; summary of the method: as §1
Chain of High affinity nerve growth factor receptor (Homo sapiens) (P04629 33-796 limits assumed): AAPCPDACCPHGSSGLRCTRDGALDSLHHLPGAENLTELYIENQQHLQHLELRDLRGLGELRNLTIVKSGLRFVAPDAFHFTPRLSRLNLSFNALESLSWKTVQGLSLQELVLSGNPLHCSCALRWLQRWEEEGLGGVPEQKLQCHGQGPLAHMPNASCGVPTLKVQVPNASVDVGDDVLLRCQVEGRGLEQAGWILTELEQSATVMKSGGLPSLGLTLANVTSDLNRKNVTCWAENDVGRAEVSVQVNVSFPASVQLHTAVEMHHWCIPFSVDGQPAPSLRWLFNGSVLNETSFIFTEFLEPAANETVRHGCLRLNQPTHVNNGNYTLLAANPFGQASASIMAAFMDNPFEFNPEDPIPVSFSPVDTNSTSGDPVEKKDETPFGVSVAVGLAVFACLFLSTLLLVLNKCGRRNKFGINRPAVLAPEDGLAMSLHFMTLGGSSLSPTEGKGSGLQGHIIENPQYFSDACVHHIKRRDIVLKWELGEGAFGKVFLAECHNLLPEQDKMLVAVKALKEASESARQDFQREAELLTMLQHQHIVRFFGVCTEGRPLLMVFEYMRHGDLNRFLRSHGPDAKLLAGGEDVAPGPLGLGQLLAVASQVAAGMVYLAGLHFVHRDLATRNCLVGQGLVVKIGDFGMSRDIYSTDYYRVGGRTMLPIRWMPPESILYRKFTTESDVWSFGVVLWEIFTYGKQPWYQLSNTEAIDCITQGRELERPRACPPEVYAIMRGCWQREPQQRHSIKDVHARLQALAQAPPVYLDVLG

[7] = biological target: Mitogen-activated protein kinase 8 (Homo sapiens) (UniProt P45983); assay: Inhibition of recombinant MAPK8 (unknown origin) at 5 uM by FRET-based Z'-LYTE assay; summary of the method: as §1
Chain of Mitogen-activated protein kinase 8 (Homo sapiens) (P45983 whole entry): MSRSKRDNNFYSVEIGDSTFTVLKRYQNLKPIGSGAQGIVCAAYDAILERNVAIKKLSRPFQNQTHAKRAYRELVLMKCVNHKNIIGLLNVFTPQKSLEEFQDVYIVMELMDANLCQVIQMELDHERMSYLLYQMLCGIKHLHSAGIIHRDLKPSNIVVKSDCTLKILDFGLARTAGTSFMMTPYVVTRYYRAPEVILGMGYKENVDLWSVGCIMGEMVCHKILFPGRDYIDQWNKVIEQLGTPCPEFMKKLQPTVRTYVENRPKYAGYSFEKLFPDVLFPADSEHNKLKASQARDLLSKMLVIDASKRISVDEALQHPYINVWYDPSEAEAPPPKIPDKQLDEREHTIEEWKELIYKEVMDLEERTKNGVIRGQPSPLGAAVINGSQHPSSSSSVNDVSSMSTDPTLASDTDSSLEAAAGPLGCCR

[8] = biological target: T2, Serine/threonine-protein kinase Nek1 (Homo sapiens, UniProt Q96PY6); assay: Inhibition of recombinant NEK1 (unknown origin) by FRET-based Z'-LYTE assay
T2 sequence (Q96PY6 whole entry): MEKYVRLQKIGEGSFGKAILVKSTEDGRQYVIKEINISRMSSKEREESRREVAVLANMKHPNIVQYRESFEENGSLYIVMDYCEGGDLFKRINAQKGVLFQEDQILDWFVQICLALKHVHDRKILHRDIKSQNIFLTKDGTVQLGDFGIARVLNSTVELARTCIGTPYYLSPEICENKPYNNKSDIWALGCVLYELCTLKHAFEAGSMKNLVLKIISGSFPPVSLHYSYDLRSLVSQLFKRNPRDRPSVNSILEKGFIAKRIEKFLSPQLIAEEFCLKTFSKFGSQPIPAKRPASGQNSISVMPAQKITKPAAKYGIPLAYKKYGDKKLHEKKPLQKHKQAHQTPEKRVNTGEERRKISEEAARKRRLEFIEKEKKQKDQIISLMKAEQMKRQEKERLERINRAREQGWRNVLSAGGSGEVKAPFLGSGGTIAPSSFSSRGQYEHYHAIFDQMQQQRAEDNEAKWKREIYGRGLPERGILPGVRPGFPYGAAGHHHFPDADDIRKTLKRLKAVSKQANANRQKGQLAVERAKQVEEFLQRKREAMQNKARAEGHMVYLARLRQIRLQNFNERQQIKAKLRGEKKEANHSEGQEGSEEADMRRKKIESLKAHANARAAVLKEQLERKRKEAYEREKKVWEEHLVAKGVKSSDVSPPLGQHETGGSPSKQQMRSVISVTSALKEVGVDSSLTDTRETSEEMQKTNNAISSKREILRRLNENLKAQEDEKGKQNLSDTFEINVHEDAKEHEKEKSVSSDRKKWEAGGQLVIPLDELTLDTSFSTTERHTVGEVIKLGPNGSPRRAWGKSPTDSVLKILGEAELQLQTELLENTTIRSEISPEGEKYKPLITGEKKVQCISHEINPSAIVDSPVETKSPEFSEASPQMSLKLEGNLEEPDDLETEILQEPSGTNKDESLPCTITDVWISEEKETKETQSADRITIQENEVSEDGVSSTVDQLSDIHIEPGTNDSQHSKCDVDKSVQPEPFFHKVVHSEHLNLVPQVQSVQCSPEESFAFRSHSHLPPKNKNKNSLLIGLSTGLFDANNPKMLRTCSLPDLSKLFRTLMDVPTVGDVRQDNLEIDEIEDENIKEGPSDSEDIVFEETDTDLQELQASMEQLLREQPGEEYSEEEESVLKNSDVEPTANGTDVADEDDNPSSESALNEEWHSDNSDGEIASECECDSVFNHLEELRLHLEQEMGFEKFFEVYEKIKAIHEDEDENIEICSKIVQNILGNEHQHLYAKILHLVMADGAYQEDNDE

[9] = biological target: RAC-alpha serine/threonine-protein kinase (Homo sapiens, UniProt P31749); assay: Inhibition of recombinant AKT1 (unknown origin) by FRET-based Z'-LYTE assay
[10] = biological target: T1, Mitogen-activated protein kinase 1; assay: Inhibition of recombinant MAPK1 (unknown origin) at 5 uM by FRET-based Z'-LYTE assay; summary of the method: as §1
[11] = biological target: Cyclin-dependent kinase 7/ cyclin H (Homo sapiens) (UniProt P51946+P50613); assay: Inhibition of recombinant CDK7/cyclin H/MNAT1 (unknown origin) at 5 uM after 1 hr by FRET-based adapta assay; type: protein-complex assay
Summary of the method: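 After inhibitor and all reaction components are added, the reaction runs for 1 h. ADP formed by the kinase displaces an antibody-tracer complex, so reduced ADP gives a high TR-FRET signal. Inhibition is calculated against a control.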

[12] = biological target: Serine/threonine-protein kinase PLK1 (Homo sapiens) (UniProt P53350); assay: Inhibition of recombinant PLK1 (unknown origin) at 5 uM by FRET-based Z'-LYTE assay; summary of the method: as §1
Chain of Serine/threonine-protein kinase PLK1 (Homo sapiens) (P53350 whole entry): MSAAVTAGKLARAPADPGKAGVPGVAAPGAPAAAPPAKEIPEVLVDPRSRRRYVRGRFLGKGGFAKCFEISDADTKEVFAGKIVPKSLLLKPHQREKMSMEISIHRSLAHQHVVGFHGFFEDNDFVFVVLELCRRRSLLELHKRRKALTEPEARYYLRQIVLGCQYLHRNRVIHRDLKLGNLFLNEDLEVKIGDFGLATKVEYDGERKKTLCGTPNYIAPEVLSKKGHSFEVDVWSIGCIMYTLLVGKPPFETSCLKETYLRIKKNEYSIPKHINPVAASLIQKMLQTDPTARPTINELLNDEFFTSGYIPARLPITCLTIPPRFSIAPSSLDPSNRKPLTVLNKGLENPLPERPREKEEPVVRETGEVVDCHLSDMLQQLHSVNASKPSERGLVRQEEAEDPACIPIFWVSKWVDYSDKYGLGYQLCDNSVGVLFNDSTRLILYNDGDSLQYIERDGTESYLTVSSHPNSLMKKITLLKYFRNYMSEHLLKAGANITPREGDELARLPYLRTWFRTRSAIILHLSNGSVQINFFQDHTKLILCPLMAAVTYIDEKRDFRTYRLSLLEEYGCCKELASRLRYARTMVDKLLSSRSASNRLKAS

[13] = biological target: Serine/threonine-protein kinase mTOR (Homo sapiens) (UniProt P42345); assay: Inhibition of recombinant FRAP1 (unknown origin) at 5 uM by FRET-based Z'-LYTE assay; summary of the method: as §1
[14] = biological target: Tyrosine-protein kinase JAK3 (Homo sapiens) (UniProt P52333); assay: Inhibition of recombinant JAK3 (unknown origin) at 5 uM by FRET-based Z'-LYTE assay; summary of the method: as §1
[15] = biological target: Inhibitor of nuclear factor kappa-B kinase subunit beta (Homo sapiens) (UniProt O14920); assay: Inhibition of recombinant IKBKB (unknown origin) at 5 uM by FRET-based Z'-LYTE assay; summary of the method: as §1
Chain of Inhibitor of nuclear factor kappa-B kinase subunit beta (Homo sapiens) (O14920 whole entry): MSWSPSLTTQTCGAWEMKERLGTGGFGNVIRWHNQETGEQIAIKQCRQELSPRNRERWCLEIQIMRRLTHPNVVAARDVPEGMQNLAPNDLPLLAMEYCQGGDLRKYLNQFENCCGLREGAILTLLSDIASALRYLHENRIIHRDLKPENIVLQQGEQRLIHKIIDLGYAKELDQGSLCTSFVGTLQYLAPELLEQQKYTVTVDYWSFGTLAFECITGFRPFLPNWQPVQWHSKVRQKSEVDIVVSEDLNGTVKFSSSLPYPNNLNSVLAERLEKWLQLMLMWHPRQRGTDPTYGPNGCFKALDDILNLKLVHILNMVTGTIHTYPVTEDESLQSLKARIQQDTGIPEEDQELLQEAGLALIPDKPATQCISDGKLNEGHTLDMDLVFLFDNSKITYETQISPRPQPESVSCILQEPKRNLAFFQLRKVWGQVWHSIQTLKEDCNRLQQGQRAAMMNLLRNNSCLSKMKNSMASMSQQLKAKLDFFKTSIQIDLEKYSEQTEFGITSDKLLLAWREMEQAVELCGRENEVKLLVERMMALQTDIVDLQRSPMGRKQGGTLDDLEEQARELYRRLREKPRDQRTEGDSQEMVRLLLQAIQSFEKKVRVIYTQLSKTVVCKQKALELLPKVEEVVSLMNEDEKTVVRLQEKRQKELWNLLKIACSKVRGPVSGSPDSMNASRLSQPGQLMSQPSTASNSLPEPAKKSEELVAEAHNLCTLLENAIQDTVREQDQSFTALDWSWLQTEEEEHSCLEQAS

[16] = biological target: AMP-activated protein kinase (AMPK) alpha-1/beta-1/gamma-1 (Homo sapiens) (UniProt P54619+Q9Y478+Q13131); assay: Inhibition of recombinant AMPK A1/B1/G1 (unknown origin) at 5 uM by FRET-based Z'-LYTE assay; type: protein-complex assay; summary of the method: as §1
[17] = biological target: Serine/threonine-protein kinase Chk1 (Homo sapiens) (UniProt O14757); assay: Inhibition of recombinant CHEK1 (unknown origin) at 5 uM by FRET-based Z'-LYTE assay; summary of the method: as §1
[18] = biological target: Serine/threonine-protein kinase PAK 4 (Homo sapiens) (UniProt O96013); assay: Inhibition of recombinant PAK4 (unknown origin) at 5 uM by FRET-based Z'-LYTE assay; summary of the method: as §1
Chain of Serine/threonine-protein kinase PAK 4 (Homo sapiens) (O96013 whole entry, looked up): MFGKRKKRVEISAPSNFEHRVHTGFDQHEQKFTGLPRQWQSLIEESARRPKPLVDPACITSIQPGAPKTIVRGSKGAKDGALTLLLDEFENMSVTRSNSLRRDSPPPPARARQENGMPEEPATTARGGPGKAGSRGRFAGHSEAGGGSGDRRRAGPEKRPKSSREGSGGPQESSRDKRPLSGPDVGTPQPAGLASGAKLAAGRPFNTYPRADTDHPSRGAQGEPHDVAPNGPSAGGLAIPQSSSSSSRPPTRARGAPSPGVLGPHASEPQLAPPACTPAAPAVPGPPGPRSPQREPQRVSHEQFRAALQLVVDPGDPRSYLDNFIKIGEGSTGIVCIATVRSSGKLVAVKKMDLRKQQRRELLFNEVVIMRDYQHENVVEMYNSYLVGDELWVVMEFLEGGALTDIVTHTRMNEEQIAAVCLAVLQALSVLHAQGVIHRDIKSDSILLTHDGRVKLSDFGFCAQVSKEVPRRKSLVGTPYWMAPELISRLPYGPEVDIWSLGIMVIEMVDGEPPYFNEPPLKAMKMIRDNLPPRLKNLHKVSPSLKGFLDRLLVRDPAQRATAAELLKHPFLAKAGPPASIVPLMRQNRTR

[19] = biological target: 3-phosphoinositide-dependent protein kinase 1 (Homo sapiens) (UniProt O15530); assay: Inhibition of recombinant PDK1 (unknown origin) at 5 uM by FRET-based Z'-LYTE assay; summary of the method: as §1
Chain of 3-phosphoinositide-dependent protein kinase 1 (Homo sapiens) (O15530 whole entry): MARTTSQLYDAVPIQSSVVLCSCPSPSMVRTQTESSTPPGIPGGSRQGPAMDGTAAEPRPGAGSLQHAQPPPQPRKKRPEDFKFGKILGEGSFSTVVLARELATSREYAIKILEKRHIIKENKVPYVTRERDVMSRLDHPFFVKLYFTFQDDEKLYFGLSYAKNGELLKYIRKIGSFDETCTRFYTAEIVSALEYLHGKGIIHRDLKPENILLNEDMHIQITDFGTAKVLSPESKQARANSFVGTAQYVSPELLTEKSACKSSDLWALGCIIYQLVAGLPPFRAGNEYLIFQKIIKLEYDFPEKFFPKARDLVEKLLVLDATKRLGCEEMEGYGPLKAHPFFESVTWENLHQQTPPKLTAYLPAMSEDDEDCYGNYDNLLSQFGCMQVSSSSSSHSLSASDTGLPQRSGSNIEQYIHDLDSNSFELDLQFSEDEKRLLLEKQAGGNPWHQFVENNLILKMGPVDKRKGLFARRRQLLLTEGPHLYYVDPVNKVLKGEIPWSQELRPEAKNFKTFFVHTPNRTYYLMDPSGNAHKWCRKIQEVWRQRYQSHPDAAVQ

Chain of Interleukin-1 receptor-associated kinase 4 (Homo sapiens) (Q9NWZ3 whole entry): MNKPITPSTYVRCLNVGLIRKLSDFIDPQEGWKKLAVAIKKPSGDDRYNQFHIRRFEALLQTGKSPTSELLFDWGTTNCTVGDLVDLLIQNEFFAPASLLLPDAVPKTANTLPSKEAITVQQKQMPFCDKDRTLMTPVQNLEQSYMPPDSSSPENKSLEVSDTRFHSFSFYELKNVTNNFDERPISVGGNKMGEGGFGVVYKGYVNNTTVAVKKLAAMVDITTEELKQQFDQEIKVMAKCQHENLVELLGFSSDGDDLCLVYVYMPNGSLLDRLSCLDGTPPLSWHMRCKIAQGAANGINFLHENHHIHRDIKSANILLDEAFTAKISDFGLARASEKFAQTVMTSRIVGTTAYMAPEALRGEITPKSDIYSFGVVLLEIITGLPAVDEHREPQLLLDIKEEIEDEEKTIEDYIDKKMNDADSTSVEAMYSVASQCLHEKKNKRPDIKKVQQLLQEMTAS

inhibition [1]: 5% | inhibition [2]: 11% | inhibition [3]: Active | inhibition [4]: 44% | IC50 [5]: 20 nM | inhibition [6]: 25% | inhibition [7]: 16% | IC50 [8]: 500 nM | IC50 [9]: 20 nM | inhibition [10]: 34% | inhibition [11]: 3% | inhibition [12]: -9% | inhibition [13]: -5% | inhibition [14]: 15% | inhibition [15]: 107% | inhibition [16]: 95% | inhibition [17]: 90% | inhibition [18]: 18% | inhibition [19]: 54%
SMILES: O=C1/C(=C/c2ccccn2)CNC/C1=C\c1ccccn1
